# Assay results reported in ChEMBL document CHEMBL1142258, “Discovery of a series of aminopiperidines as novel iNOS inhibitors” (Bioorg Med Chem Lett, 2008).
# Columns and labels:
# Nitric oxide synthase 3 = target: T1, Nitric oxide synthase 3 (Homo sapiens, UniProt P29474); test: Inhibition of human eNOS expressed in insect SF9 cells after 1 hr
# T1 sequence (P29474 whole entry): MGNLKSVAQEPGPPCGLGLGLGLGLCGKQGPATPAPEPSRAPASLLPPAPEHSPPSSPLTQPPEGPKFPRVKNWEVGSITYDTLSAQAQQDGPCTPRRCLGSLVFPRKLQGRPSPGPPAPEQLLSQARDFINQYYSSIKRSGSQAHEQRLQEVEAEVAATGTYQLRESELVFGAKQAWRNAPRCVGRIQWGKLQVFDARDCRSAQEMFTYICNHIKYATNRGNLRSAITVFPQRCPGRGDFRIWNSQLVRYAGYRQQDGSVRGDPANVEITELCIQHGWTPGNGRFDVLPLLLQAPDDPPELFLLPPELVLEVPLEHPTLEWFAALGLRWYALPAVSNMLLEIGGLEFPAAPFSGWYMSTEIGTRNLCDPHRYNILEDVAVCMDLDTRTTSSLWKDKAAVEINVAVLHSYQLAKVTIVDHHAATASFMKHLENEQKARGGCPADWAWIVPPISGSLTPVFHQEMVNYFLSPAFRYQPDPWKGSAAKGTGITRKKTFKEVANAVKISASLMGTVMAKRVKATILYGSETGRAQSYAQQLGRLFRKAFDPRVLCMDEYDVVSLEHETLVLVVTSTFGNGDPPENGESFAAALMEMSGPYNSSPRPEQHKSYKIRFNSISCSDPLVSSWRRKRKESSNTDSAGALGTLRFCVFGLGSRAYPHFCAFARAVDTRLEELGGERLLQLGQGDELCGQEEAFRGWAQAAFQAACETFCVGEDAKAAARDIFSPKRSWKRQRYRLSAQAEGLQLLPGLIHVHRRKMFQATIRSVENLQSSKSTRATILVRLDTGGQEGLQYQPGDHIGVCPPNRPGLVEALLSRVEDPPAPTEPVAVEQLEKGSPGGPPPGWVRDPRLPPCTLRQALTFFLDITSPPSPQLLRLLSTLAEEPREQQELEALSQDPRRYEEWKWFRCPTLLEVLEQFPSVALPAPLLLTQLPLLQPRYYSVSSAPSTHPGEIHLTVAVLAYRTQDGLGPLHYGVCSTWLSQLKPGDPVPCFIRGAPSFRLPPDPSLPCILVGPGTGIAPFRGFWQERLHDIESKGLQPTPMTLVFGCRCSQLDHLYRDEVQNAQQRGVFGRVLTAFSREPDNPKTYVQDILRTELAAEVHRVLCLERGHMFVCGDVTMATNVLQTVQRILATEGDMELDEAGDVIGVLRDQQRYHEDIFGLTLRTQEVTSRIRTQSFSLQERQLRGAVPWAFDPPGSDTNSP
# Outline: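 Human recombinant eNOS from SF9 cells, tested at eight concentrations. Conditions: 10 nM [3H]arginine with NADP+/G6P/G6PDH, MgCl2, FAD, FMN, BH4, plus 25 nM calmodulin, 0.5 mM CaCl2 and 3.5 mM glutathione, in 50 mM Hepes for 1 h at 37 °C. Citrulline was resin-separated and counted, with AMT background. IC50 from one-site fit, geometric mean of ≥3 runs.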
# [1] = target: T2, Nitric oxide synthase, inducible (Homo sapiens, UniProt P35228); test: Inhibition of human iNOS expressed in human DLD1 cells after 1 hr; format: cell-based, DLD-1
# Outline: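 Human iNOS endogenously expressed in DLD-1 cells, eight compound concentrations. Incubated 1 h at 37 °C in 50 mM Hepes with 10 nM [3H]arginine, [14C]citrulline internal standard, β-NADP+, G6P, MgCl2, G6P dehydrogenase, FAD, FMN and BH4. [3H]citrulline was separated on cation-exchange resin and counted; AMT defined background.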
# Nitric oxide synthase 1 [2] = target: T3, Nitric oxide synthase 1 (Homo sapiens, UniProt P29475); test: Inhibition of human nNOS expressed in insect SF9 cells after 1 hr
# Homo sapiens = species: Homo sapiens; test: Selectivity for human eNOS to human iNOS
# Outline: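 Ratio of eNOS IC50 to iNOS IC50, both from [3H]arginine→[3H]citrulline conversion. iNOS was endogenous to DLD-1 cells; eNOS was human recombinant expressed in SF9 cells. Each used 10 nM [3H]arginine with NADP+/G6P/FAD/FMN/BH4 cofactors in 50 mM Hepes for 1 h at 37 °C. The eNOS reaction also had calmodulin, CaCl2 and glutathione. Citrulline was separated by cation exchange and counted. IC50s came from eight concentrations, as geometric means of ≥3 runs.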
# [3] = target: T2, Nitric oxide synthase, inducible; test: Inhibition of cytokine-induced iNOS activity in human DLD1 cells after 24 hrs; format: cell-based, DLD-1
# Outline: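 DLD-1 cells were seeded 3 days ahead, then given fresh medium with 20 ng/mL IFNγ, 4 ng/mL TNFα, 2 ng/mL IL1β and 1 mM L-arginine. Compound titrations in 50 mM Hepes pH 7.4 were added at eight concentrations for 24 h at 37 °C, 5% CO2. Nitrite was read with Griess reagent at 540 nm.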
# [4] = target: T2, Nitric oxide synthase, inducible; test: Inhibition of cytokine-induced iNOS activity in human DLD1 cells at 10 uM after 24 hrs; format: cell-based; conditions: DLD-1
# [5] = target: T4, Nitric oxide synthase 3 (Homo sapiens) (UniProt P29474); test: Inhibition of human eNOS expressed in insect SF9 cells at 10 uM after 1 hr
# T4 sequence (whole entry): T1 sequence (P29474 whole entry)
# Nitric oxide synthase 1 [6] = target: T3, Nitric oxide synthase 1; test: Inhibition of human nNOS expressed in insect SF9 cells at 10 uM after 1 hr
# Outline: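 Human recombinant nNOS expressed in SF9 cells, incubated with test compound, 10 nM [3H]arginine and [14C]citrulline (80–120 nM) internal standard in 50 mM Hepes for 1 h at 37 °C. Cofactors were β-NADP+, G6P, MgCl2, G6P dehydrogenase, FAD, FMN, BH4, 25 nM calmodulin, 0.5 mM CaCl2 and 3.5 mM glutathione. After MES stop and cation-exchange filtration, [3H]citrulline was counted; background came from 10 µM AMT.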
# [7] = target: T2, Nitric oxide synthase, inducible; test: Inhibition of human iNOS expressed in human DLD1 cells at 10 uM after 1 hr; format: cell-based; conditions: DLD-1
# T3 sequence (P29475 whole entry): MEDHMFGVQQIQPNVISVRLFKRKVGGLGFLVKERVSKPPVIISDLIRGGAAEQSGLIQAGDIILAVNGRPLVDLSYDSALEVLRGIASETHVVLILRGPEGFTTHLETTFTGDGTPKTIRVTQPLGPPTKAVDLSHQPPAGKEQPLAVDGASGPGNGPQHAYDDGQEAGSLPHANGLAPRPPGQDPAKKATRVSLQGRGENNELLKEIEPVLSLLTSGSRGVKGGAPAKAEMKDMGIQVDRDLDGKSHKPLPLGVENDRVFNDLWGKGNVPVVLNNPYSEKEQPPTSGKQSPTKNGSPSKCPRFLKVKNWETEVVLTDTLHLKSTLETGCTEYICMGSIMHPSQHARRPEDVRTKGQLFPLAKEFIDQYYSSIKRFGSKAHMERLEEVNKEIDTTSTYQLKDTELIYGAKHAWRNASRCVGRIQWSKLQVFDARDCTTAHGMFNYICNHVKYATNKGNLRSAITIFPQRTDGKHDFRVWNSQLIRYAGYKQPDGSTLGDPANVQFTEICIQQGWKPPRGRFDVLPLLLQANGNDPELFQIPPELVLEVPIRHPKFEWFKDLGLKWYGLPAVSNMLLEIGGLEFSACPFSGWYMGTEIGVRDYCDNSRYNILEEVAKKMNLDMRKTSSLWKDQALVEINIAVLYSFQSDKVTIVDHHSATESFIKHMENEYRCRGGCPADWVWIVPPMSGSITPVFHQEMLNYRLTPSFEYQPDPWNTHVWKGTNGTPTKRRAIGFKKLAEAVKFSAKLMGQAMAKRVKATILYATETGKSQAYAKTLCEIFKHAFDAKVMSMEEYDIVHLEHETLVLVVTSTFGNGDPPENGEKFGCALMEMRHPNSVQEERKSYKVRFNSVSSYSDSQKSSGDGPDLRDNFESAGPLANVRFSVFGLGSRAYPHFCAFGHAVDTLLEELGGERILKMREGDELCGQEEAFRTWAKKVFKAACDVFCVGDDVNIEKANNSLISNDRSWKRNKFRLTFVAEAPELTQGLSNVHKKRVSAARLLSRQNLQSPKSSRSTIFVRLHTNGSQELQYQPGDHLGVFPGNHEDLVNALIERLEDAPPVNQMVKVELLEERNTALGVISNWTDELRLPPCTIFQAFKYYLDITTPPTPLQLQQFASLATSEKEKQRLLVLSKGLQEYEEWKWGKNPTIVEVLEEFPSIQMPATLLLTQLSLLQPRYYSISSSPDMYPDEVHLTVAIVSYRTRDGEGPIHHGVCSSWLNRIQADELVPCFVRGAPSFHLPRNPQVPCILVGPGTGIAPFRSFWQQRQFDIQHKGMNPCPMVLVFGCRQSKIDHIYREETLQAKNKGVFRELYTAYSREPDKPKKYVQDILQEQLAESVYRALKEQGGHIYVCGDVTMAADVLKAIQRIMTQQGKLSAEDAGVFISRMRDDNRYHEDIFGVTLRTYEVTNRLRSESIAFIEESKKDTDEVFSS
# T2 sequence (P35228 whole entry): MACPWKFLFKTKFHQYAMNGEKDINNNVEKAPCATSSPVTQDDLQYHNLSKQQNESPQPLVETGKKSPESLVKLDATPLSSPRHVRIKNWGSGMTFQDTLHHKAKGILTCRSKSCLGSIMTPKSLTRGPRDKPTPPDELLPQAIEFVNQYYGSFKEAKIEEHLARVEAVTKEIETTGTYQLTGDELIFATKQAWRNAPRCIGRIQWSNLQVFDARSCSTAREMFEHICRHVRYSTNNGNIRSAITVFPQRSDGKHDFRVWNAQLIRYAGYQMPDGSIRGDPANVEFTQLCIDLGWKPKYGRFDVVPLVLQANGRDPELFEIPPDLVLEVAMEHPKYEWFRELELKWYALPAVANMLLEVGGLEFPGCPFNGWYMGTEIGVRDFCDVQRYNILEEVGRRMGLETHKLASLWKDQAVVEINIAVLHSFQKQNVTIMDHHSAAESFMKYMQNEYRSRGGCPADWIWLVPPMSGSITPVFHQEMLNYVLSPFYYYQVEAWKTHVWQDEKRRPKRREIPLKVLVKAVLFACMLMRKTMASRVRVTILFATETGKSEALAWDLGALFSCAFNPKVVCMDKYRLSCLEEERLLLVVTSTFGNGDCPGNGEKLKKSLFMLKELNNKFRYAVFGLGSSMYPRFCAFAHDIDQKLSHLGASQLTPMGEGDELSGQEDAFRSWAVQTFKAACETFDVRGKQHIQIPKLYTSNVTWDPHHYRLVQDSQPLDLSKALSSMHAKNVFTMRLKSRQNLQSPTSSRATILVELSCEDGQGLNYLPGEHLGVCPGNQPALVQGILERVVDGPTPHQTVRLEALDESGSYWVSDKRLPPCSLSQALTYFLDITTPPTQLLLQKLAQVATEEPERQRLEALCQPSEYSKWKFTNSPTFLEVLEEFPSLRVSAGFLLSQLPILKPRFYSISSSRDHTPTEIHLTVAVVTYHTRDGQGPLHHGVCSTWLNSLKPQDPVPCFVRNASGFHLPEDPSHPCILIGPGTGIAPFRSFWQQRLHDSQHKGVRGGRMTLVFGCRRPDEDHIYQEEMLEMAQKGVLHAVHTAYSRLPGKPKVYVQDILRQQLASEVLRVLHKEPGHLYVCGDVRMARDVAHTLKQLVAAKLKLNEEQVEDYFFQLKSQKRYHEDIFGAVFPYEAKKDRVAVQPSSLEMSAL
SMILES,IC50 (Nitric oxide synthase 3) [nM],IC50 [1] [nM],IC50 (Nitric oxide synthase 1 [2]) [nM],Ratio IC50 (Homo sapiens),IC50 [3] [µM],inhibition [4] [%],inhibition [5] [%],inhibition (Nitric oxide synthase 1 [6]) [%],inhibition [7] [%]
CC(=N)NCCCC[C@H](N)C(=O)O [L-NIL],2500,280,6000,9,31,,,,
CCCCN(Cc1cc(Cl)ccc1C#N)C1CCNCC1,,570,,,5,,,,
CN1CCC(N(C)Cc2cc(Cl)ccc2Br)CC1,820,420,590,2,,51,,,
CC(C)CN(Cc1cc(Cl)ccc1C#N)[C@@H]1CCCNC1,,260,1200,> 25,1.5,,23,,
CCN1CCC(N(C)Cc2cc(Cl)ccc2C#N)CC1,450,370,370,1,4.5,,,,
CN(Cc1cc(Cl)ccc1C#N)C1CCNC1 (stereo unspecified),4000,1200,1200,3,,33,,,
CC(C)N(Cc1cc(Cl)ccc1C#N)C1CCNCC1,570,32,190,18,0.38,,,,
CN1CCC(N(C)Cc2cc(Br)ccc2C#N)CC1,810,210,530,4,3.7,,,,
N#Cc1ccc(Cl)cc1CN(c1ccccc1)C1CCNCC1,,660,,> 15,8,,0,33,
CN(Cc1cc(Cl)ccc1C#N)C1CCN(CC2CC2)CC1,860,250,530,3,3.5,,,,
CN(Cc1cc(Cl)ccc1C#N)C1CCNCC1,1100,330,350,3,5.9,,,,
CC(C)CN(Cc1cc(Cl)ccc1C#N)[C@H]1CCCN(C)C1,,720,6500,> 50,0.32,,0,,
CN1CCC(N(C)Cc2cc(Cl)ccc2[N+](=O)[O-])CC1,180,90,80,2,1.1,,,,
CCCCN1CCC(N(C)Cc2cc(Cl)ccc2C#N)CC1,680,340,420,2,3.8,,,,
CC(=N)NCCSCC[C@H](N)C(=O)O [GW-274150],,220,8400,> 45,,26,< 15,,
CN1CCC(N(C)Cc2cc([N+](=O)[O-])ccc2Cl)CC1,,,,,,< 15,,,< 15
CC(C)CN1CCC(N(C)Cc2cc(Cl)ccc2C#N)CC1,540,400,600,1,3.2,,,,
N#Cc1ccc(C(=O)N2CCC3(CC2)N=C(N)c2c(F)ccc(F)c2N3)cn1,,,,,,,< 15,,

SMILES,IC50 (Nitric oxide synthase 3) [nM],IC50 [1] [nM],IC50 (Nitric oxide synthase 1 [2]) [nM],Ratio IC50 (Homo sapiens),IC50 [3] [µM],inhibition [4] [%],inhibition [5] [%],inhibition (Nitric oxide synthase 1 [6]) [%],inhibition [7] [%]
CN1CCC(N(C)Cc2cc(Cl)ccc2C#N)CC1,770,290,540,3,3.7,,,,
CCCN1CCC(N(C)Cc2cc(Cl)ccc2C#N)CC1,1100,670,810,2,4.4,,,,
COc1ccc(C#N)c(CN(C)C2CCN(C)CC2)c1,,5100,,,,< 15,,,
CC(C)CN(Cc1cc(Cl)ccc1C#N)[C@@H]1CCCN(C)C1,,470,4900,> 15,0.66,,0,,
CN1CCC(N(C)Cc2cc(Cl)ccc2C(F)(F)F)CC1,1400,700,780,2,,48,,,
CCCN(Cc1cc(Cl)ccc1C#N)C1CCNCC1,1700,130,140,13,0.28,,,,
CN(Cc1cc(Cl)ccc1C#N)C1CCN(Cc2ccccc2)CC1,4300,270,1800,16,3.5,,,,
CN(Cc1cc(Cl)ccc1C#N)C1CCN(CCc2ccccc2)CC1,220,300,150,1,3.3,,,,
N#Cc1ccc(Cl)cc1CN(CC1CC1)C1CCNCC1,2100,160,748,13,1.4,,,,
N#Cc1ccc(Cl)cc1CN(C1CCCC1)C1CCNCC1,,1500,,> 7,6.7,,1,24,
CC(C)CN(Cc1cc(Cl)ccc1C#N)C1CCCNC1 (stereo unspecified),,290,2500,> 15,1.2,,15,,
CN1CCC(N(C)Cc2ccccc2)CC1,,,,,,< 15,,,< 15
CN(Cc1cc(Cl)ccc1C#N)C1CCCNCC1 (stereo unspecified),4400,660,1200,7,,31,,,
CC(C)CN(Cc1cc(Cl)ccc1C#N)C1CCNCC1,,390,1900,> 25,0.57,,20,,
CN(Cc1cc(Cl)ccc1C#N)C1CCCNC1 (stereo unspecified),983,180,190,5,4.4,,,,
CCN(Cc1cc(Cl)ccc1C#N)C1CCNCC1,1000,100,360,10,0.58,,,,
CC(C)CN(Cc1cc(Cl)ccc1C#N)[C@H]1CCCNC1,,330,5300,> 25,0.57,,0,,
CN1CCC(N(C)Cc2ccccc2[N+](=O)[O-])CC1,,,,,,< 15,,,< 15
